Measured values from ChEMBL document CHEMBL1255500, “Safety and pharmacokinetics of the antiorthopoxvirus compound ST-246 following repeat oral dosing in healthy adult subjects” (Antimicrob Agents Chemother, 2010).

Tests used:
Homo sapiens [1] = assay: Toxicity in healthy human assessed as incidence of flatulence at 800 mg/day, po administered for 21 days; assay type: organism-based; settings: in vivo, 504 h
How it was run: (§1)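 Randomized, double-blind, placebo-controlled escalating study; 8 active and 2 placebo subjects per dose group, oral daily dosing after a standard light meal for 21 days. Safety was followed through adverse event reporting, vital signs, physical exam, hematology, blood chemistry, urinalysis and ECGs, with clinic visits at weeks 1 to 3. Laboratory AEs were graded by DAIDS criteria. Results are the number and percentage of subjects reporting each treatment-emergent AE.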

[2] = AUC in healthy human at 250 mg/day, po administered for 21 days measured at day 1; assay type: ADME, organism-based; settings: plasma
How it was run: (§2)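 Phase I randomized, double-blind, placebo-controlled escalating multiple-dose study; 8 nonfasting healthy adults per dose group, one oral dose daily within 30 min after a standard light meal (400 to 450 cal, ~25% fat) for 21 days. Plasma was sampled serially on days 1, 6 and 21 (72 h after the last dose) and stored at −70°C. ST-246 was measured by validated LC-MS/MS with an analog internal standard (plasma range 50 to 4,000 ng/ml). Parameters (AUCtau, Cmax, Tmax, t1/2) came from noncompartmental analysis.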

[3] = Cmax in healthy human at 400 mg/day, po administered for 21 days measured at day 1; assay type: ADME, organism-based; parameters: dose 400 mg/day, route oral; settings: in vivo
How it was run: (§3)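 Healthy adult volunteers, 8 per dose group, in the nonfasted state. Each took one oral dose daily for 21 days, within 30 min after a standard light meal (400 to 450 cal, ~25% fat). Venous blood was drawn predose and postdose on days 1, 6 and 21. Plasma was stored at −70°C and assayed by validated LC-MS/MS with an analog internal standard (range 50 to 4,000 ng/ml). AUCtau and Cmax were obtained by noncompartmental analysis.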

[4] = Cmax in healthy human at 800 mg/day, po administered for 21 days measured at day 1; assay type: ADME, organism-based; parameters: dose 800 mg/day, route oral; settings: in vivo; how it was run: as §3
Homo sapiens [5] = assay: Toxicity in healthy human assessed as incidence of treatment-emergent adverse events at 800 mg/day, po administered for 21 days; assay type: organism-based; settings: in vivo, 504 h; how it was run: as §1
[6] = AUC in healthy human at 400 mg/day, po administered for 21 days measured at day 21; assay type: ADME, organism-based; parameters: dose 400 mg/day, route oral; settings: plasma; how it was run: as §2
Homo sapiens [7] = assay: Toxicity in healthy human assessed as incidence of nausea at 400 mg/day, po administered for 21 days; assay type: organism-based; settings: in vivo, 504 h; how it was run: as §1
Homo sapiens [8] = assay: Toxicity in healthy human assessed as incidence of treatment-emergent adverse events at 250 mg/day, po administered for 21 days; assay type: organism-based; settings: in vivo, 504 h; how it was run: as §1
[9] = Cmax in healthy human at 800 mg/day, po administered for 21 days measured at day 6; assay type: ADME, organism-based; parameters: dose 800 mg/day, route oral; settings: in vivo; how it was run: as §3
Homo sapiens [10] = assay: Toxicity in healthy human assessed as incidence of flatulence at 400 mg/day, po administered for 21 days; assay type: organism-based; settings: in vivo, 504 h; how it was run: as §1
[11] = Cmax in healthy human at 250 mg/day, po administered for 21 days measured at day 1; assay type: ADME, organism-based; parameters: dose 250 mg/day, route oral; settings: in vivo; how it was run: as §3
[12] = Cmax in healthy human at 250 mg/day, po administered for 21 days measured at day 6; assay type: ADME, organism-based; parameters: dose 250 mg/day, route oral; settings: in vivo; how it was run: as §3
[13] = AUC in healthy human at 400 mg/day, po administered for 21 days measured at day 6; assay type: ADME, organism-based; settings: plasma; how it was run: as §3
Homo sapiens [14] = assay: Toxicity in healthy human assessed as incidence of headache at 250 mg/day, po administered for 21 days; assay type: organism-based; settings: in vivo, 504 h; how it was run: as §1
[15] = Tmax in healthy human at 250 to 800 mg/day, po administered for 21 days measured at day 21; assay type: ADME, organism-based; settings: in vivo; how it was run: as §2
[16] = Cmax in healthy human at 400 mg/day, po administered for 21 days measured at day 21; assay type: ADME, organism-based; settings: in vivo; how it was run: as §2
Homo sapiens [17] = assay: Toxicity in healthy human assessed as incidence of somnolence at 800 mg/day, po administered for 21 days; assay type: organism-based; settings: in vivo, 504 h; how it was run: as §1
[18] = Half life in healthy human at 800 mg/day, po administered for 21 days measured at day 21; assay type: ADME, organism-based; settings: in vivo; how it was run: as §2
[19] = Cmax in healthy human at 400 mg/day, po administered for 21 days measured at day 6; assay type: ADME, organism-based; parameters: dose 400 mg/day, route oral; settings: in vivo; how it was run: as §3
Homo sapiens [20] = assay: Toxicity in healthy human assessed as incidence of abnormal eye sensation at 800 mg/day, po administered for 21 days; assay type: organism-based; settings: in vivo, 504 h; how it was run: as §1
Homo sapiens [21] = assay: Toxicity in healthy human assessed as incidence of urticaria at 400 mg/day, po administered for 21 days; assay type: organism-based; settings: in vivo, 504 h; how it was run: as §1
Homo sapiens [22] = assay: Toxicity in healthy human assessed as incidence of fatigue at 800 mg/day, po administered for 21 days; assay type: organism-based; settings: in vivo, 504 h; how it was run: as §1
Homo sapiens [23] = assay: Toxicity in healthy human assessed as incidence of dry mouth at 800 mg/day, po administered for 21 days; assay type: organism-based; settings: in vivo, 504 h; how it was run: as §1
Homo sapiens [24] = assay: Toxicity in healthy human assessed as incidence of somnolence at 250 mg/day, po administered for 21 days; assay type: organism-based; settings: in vivo, 504 h; how it was run: as §1
[25] = AUC in healthy human at 250 mg/day, po administered for 21 days measured at day 6; assay type: ADME, organism-based; settings: plasma; how it was run: as §3
Homo sapiens [26] = assay: Toxicity in healthy human assessed as incidence of headache at 400 mg/day, po administered for 21 days; assay type: organism-based; settings: in vivo, 504 h; how it was run: as §1
[27] = AUC in healthy human at 800 mg/day, po administered for 21 days measured at day 21; assay type: ADME, organism-based; settings: plasma; how it was run: as §3
[28] = AUC in healthy human at 400 mg/day, po administered for 21 days measured at day 1; assay type: ADME, organism-based; settings: plasma; how it was run: as §2
Homo sapiens [29] = assay: Toxicity in healthy human assessed as incidence of dry mouth at 400 mg/day, po administered for 21 days; assay type: organism-based; settings: in vivo, 504 h; how it was run: as §1
[30] = Tmax in healthy human at 250 to 800 mg/day, po administered for 21 days measured at day 1; assay type: ADME, organism-based; settings: in vivo; how it was run: as §2
Homo sapiens [31] = assay: Toxicity in healthy human assessed as incidence of urticaria at 800 mg/day, po administered for 21 days; assay type: organism-based; settings: in vivo, 504 h; how it was run: as §1
Homo sapiens [32] = assay: Toxicity in healthy human assessed as incidence of fatigue at 400 mg/day, po administered for 21 days; assay type: organism-based; settings: in vivo, 504 h; how it was run: as §1
Homo sapiens [33] = assay: Toxicity in healthy human assessed as incidence of dry mouth at 250 mg/day, po administered for 21 days; assay type: organism-based; settings: in vivo, 504 h; how it was run: as §1
[34] = AUC in healthy human at 800 mg/day, po administered for 21 days measured at day 6; assay type: ADME, organism-based; settings: plasma; how it was run: as §3
Homo sapiens [35] = assay: Toxicity in healthy human assessed as incidence of abnormal eye sensation at 400 mg/day, po administered for 21 days; assay type: organism-based; settings: in vivo, 504 h; how it was run: as §1
Homo sapiens [36] = assay: Toxicity in healthy human assessed as incidence of flatulence at 250 mg/day, po administered for 21 days; assay type: organism-based; settings: in vivo, 504 h; how it was run: as §1
Homo sapiens [37] = assay: Toxicity in healthy human assessed as incidence of nausea at 250 mg/day, po administered for 21 days; assay type: organism-based; settings: in vivo, 504 h; how it was run: as §1
Homo sapiens [38] = assay: Toxicity in healthy human assessed as incidence of somnolence at 400 mg/day, po administered for 21 days; assay type: organism-based; settings: in vivo, 504 h; how it was run: as §1
[39] = AUC in healthy human at 800 mg/day, po administered for 21 days measured at day 1; assay type: ADME, organism-based; settings: plasma; how it was run: as §3
[40] = Tmax in healthy human at 250 to 800 mg/day, po administered for 21 days measured at day 6; assay type: ADME, organism-based; settings: in vivo; how it was run: as §2
[41] = Half life in healthy human at 250 mg/day, po administered for 21 days measured at day 21; assay type: ADME, organism-based; settings: in vivo
How it was run: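 Healthy nonfasted volunteers took one oral dose daily for 21 days after a standard light meal. Plasma was sampled for 72 h after the last dose on day 21 (days 21 to 24) and quantified by validated LC-MS/MS. Terminal t1/2 was derived noncompartmentally from the observed elimination rate constant (λz), and mean and median were given.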

Homo sapiens [42] = assay: Toxicity in healthy human assessed as incidence of abnormal eye sensation at 250 mg/day, po administered for 21 days; assay type: organism-based; settings: in vivo, 504 h; how it was run: as §1
Homo sapiens [43] = assay: Toxicity in healthy human assessed as incidence of nausea at 800 mg/day, po administered for 21 days; assay type: organism-based; settings: in vivo, 504 h; how it was run: as §1
Homo sapiens [44] = assay: Toxicity in healthy human assessed as incidence of fatigue at 250 mg/day, po administered for 21 days; assay type: organism-based; settings: in vivo, 504 h; how it was run: as §1
Homo sapiens [45] = assay: Toxicity in healthy human assessed as incidence of urticaria at 250 mg/day, po administered for 21 days; assay type: organism-based; settings: in vivo, 504 h; how it was run: as §1
[46] = AUC in healthy human at 250 mg/day, po administered for 21 days measured at day 21; assay type: ADME, organism-based; settings: plasma; how it was run: as §3
Homo sapiens [47] = assay: Toxicity in healthy human assessed as incidence of headache at 800 mg/day, po administered for 21 days; assay type: organism-based; settings: in vivo, 504 h; how it was run: as §1
[48] = Half life in healthy human at 400 mg/day, po administered for 21 days measured at day 21; assay type: ADME, organism-based; settings: in vivo; how it was run: as §2

O=C(NN1C(=O)[C@@H]2[C@@H]3C=C[C@@H]([C@H]4C[C@@H]34)[C@@H]2C1=O)c1ccc(C(F)(F)F)cc1 [TECOVIRIMAT]
Activity (Homo sapiens [1]): 25%
AUC at 504 h [2]: 9100 ng·h/mL
Cmax [3]: 1390 ng/mL
Cmax [4]: 2280 ng/mL
Activity (Homo sapiens [5]): 62.5%
AUC at 504 h [6]: 16200 ng·h/mL
Activity (Homo sapiens [7]): 0%
Activity (Homo sapiens [8]): 75%
Cmax [9]: 2340 ng/mL
Activity (Homo sapiens [10]): 0%
Cmax [11]: 985 ng/mL
Cmax [12]: 1210 ng/mL
AUC at 504 h [13]: 15400 ng·h/mL
Activity (Homo sapiens [14]): 37.5%
Tmax [15]: 2.67 h
Cmax [16]: 1460 ng/mL
Activity (Homo sapiens [17]): 12.5%
half-life [18]: 1240 min
Cmax [19]: 1300 ng/mL
Activity (Homo sapiens [20]): 12.5%
Activity (Homo sapiens [21]): 0%
Activity (Homo sapiens [22]): 0%
Activity (Homo sapiens [23]): 12.5%
Activity (Homo sapiens [24]): 0%
AUC at 504 h [25]: 11900 ng·h/mL
Activity (Homo sapiens [26]): 0%
AUC at 504 h [27]: 22700 ng·h/mL
AUC at 504 h [28]: 13100 ng·h/mL
Activity (Homo sapiens [29]): 0%
Tmax [30]: 2.88 h
Activity (Homo sapiens [31]): 0%
Activity (Homo sapiens [32]): 0%
Activity (Homo sapiens [33]): 0%
AUC at 504 h [34]: 23400 ng·h/mL
Activity (Homo sapiens [35]): 0%
Activity (Homo sapiens [36]): 0%
Activity (Homo sapiens [37]): 0%
Activity (Homo sapiens [38]): 0%
AUC at 504 h [39]: 21000 ng·h/mL
Tmax [40]: 2.63 h
half-life [41]: 1130 min
Activity (Homo sapiens [42]): 0%
Activity (Homo sapiens [43]): 12.5%
Activity (Homo sapiens [44]): 12.5%
Activity (Homo sapiens [45]): 0%
AUC at 504 h [46]: 10100 ng·h/mL
Activity (Homo sapiens [47]): 25%
half-life [48]: 1190 min
